Results on 24 compounds are retold here after ChEMBL document CHEMBL1782051, “Synthesis and biological evaluation of novel gamma-carboline analogues of Dimebon as potent 5-HT6 receptor antagonists” (Bioorg Med Chem Lett, 2009).

The target of experiment [1] is T1, Histamine H1 receptor (Homo sapiens, UniProt P35367). The experiment in a line: Antagonist activity at human histamine H1 receptor in SK-N-SH cells assessed as inhibition of histamine-induced calcium level increase during phase-1 compound incubated before histamine addition by Fura-2 based fluorometric assay. The format is functional, cell-based. A digest of the protocol:
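H1 receptor Ca-dependent signalling was measured in SK-N-SH cells as blockade of histamine-induced calcium flow in phase-I. IC50 values were reported.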

Experiment [2] has as its target 5-hydroxytryptamine receptor 6 (Homo sapiens, UniProt P50406). The experiment can be described thus: Antagonist activity at human recombinant 5-HT6 receptor expressed in HEK293 cells assessed as inhibition of serotonin-induced intracellular cAMP accumulation by LANCE technique. The format is functional, cell-based. A digest of the protocol:
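Cells continuously express recombinant human 5-HT6 receptors. Serotonin stimulation raises intracellular cyclic AMP, which was monitored continuously by LANCE technology. Read-out was inhibition of the serotonin-dependent cAMP response.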
On the technique in general: cAMP levels reflect the balance of adenylyl cyclase and phosphodiesterase activity.

Experiment [3] addresses T1, Histamine H1 receptor. The experiment in a line: Antagonist activity at human histamine H1 receptor in SK-N-SH cells assessed as inhibition of histamine-induced calcium flow during phase-II compound dosed after histamine addition by Fura-2 based fluorometric assay. The format is functional.
Experiment [4] in a line: Neuroprotective activity in cerebellum cell culture assessed as protection against beta-amyloid fragment Abeta (25-35)-induced neurotoxicity. The class given is functional, tissue-based.
The target in the next experiment is Cholinesterase (Homo sapiens, UniProt P06276). The experiment can be described thus: Inhibition of BuChE.
Sequence of Cholinesterase (P06276 whole entry): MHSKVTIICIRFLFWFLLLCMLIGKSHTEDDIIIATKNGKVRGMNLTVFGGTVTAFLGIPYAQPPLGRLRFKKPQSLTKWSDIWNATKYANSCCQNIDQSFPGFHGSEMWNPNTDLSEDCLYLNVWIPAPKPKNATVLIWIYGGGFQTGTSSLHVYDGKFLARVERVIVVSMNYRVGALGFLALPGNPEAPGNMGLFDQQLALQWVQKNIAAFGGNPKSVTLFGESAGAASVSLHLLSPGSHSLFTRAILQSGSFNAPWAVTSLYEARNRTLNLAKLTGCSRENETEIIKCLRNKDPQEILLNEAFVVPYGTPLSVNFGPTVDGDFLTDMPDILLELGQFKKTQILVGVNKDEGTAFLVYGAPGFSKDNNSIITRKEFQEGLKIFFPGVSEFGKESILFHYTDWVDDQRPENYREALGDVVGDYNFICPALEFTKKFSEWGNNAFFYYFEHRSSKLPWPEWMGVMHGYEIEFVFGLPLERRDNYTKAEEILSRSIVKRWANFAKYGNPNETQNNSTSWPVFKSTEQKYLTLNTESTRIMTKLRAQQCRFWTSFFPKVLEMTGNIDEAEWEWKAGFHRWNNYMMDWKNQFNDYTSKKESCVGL
Experiment [5] addresses Glutamate NMDA receptor (Rattus norvegicus) (UniProt P35439+Q00959+Q00960+Q00961+Q62645+Q8VHN2+Q9R1M7). The experiment in a line: Inhibition of NMDA receptor in rat brain cortical neurons assessed as blocking of NMDA-induced currents. The format is tissue-based.
Experiment [6] in a line: Inhibition of L-type calcium channel.
The next experiment concerns the target Acetylcholinesterase (Homo sapiens, UniProt P22303). The experiment in a line: Inhibition of AChE.

T1 sequence (P35367 whole entry): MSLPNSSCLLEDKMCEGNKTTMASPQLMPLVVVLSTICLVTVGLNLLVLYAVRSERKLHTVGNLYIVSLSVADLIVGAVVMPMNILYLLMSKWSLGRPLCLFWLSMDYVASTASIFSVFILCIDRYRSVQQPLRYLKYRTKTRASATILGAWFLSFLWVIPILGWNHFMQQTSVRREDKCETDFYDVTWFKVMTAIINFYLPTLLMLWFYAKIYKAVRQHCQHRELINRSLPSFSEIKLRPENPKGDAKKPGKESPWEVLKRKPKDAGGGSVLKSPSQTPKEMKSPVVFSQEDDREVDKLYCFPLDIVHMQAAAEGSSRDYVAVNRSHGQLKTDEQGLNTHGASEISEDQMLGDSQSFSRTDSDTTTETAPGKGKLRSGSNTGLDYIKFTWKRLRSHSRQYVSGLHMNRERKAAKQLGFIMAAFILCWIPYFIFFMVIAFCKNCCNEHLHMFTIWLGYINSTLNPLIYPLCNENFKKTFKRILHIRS
Sequence of 5-hydroxytryptamine receptor 6 (P50406 whole entry): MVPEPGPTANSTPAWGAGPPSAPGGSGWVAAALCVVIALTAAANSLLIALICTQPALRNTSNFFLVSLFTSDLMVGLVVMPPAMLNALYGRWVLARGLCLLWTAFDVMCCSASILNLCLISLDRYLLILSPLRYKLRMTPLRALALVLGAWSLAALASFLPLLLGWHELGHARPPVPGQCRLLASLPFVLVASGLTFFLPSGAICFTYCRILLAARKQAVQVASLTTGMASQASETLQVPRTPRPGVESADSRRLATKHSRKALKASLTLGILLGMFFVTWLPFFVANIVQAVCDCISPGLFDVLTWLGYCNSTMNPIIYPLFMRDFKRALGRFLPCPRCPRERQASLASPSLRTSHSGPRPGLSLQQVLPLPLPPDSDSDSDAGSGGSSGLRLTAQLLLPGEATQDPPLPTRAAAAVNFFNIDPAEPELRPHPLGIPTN
Sequence of Acetylcholinesterase (P22303 whole entry): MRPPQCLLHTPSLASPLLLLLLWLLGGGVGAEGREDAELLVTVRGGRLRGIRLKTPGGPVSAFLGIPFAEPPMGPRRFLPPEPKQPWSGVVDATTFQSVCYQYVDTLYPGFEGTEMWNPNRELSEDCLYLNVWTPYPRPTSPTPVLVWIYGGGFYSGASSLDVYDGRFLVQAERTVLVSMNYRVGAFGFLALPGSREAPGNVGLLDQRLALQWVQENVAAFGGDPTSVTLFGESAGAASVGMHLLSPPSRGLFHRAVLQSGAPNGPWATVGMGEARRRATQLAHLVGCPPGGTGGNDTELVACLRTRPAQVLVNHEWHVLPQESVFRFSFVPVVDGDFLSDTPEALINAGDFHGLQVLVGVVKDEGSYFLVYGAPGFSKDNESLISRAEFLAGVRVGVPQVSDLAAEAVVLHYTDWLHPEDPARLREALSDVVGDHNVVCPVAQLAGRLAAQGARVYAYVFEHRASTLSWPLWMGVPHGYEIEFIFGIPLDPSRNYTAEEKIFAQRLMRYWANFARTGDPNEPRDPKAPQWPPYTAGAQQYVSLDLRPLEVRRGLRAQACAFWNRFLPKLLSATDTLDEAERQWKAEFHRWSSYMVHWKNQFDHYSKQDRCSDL

`CN1CCc2c(c3ccccc3n2CCc2ccccn2)C1`: the IC50 (as a rule, the concentration that gives 50% inhibition) on Histamine H1 receptor [1] stood at 1820 nM; in experiment [2] (read-out: IC50), 15800 nM; on Histamine H1 receptor [3] it was 930 nM.
For the compound `CN1CCc2c(c3ccccc3n2CCc2cccnc2)C1`, the IC50 at Histamine H1 receptor [1] came out at 100 nM; in experiment [2] (read-out: IC50), 5990 nM; on Histamine H1 receptor [3], 410 nM.
Regarding `Cc1ccc2c(c1)c1c(n2CCc2ccccn2)CCN(C2CCN(C)CC2)C1`, the IC50 was > 10000 nM on Histamine H1 receptor [1] and “Not Active” in experiment [2] (hek293).
On to `CN1CCc2c(c3cc(C(F)(F)F)ccc3n2CCc2ccccn2)C1`, for which the IC50 on Histamine H1 receptor [1] was 560 nM; in experiment [2] (read-out: IC50) it was 1590 nM; at Histamine H1 receptor [3] it was 1590 nM.
With `CN1CCc2c(c3cc(-c4cccnc4)ccc3n2CCc2ccccn2)C1`, the figures for the IC50 (on Histamine H1 receptor [1]; in experiment [2] (read-out: IC50)) were 7160 nM and 43200 nM, respectively.
In the case of `CN1CCc2c(c3cc(C(=O)O)ccc3n2CCc2ccncc2)C1`, the IC50 (at Histamine H1 receptor [1]; in experiment [2] (read-out: IC50)) was > 10000 nM in each case.
`CN1CCc2c(c3cc(C#N)ccc3n2CCc2ccccn2)C1`: the values for the IC50 (at Histamine H1 receptor [1]; in experiment [2] (read-out: IC50)) were 1290 nM and 7470 nM, respectively.
For the compound `Cc1ccc2c(c1)c1c(n2CCc2ccccn2)CCN(C)C1`, the concentration for half-maximal inhibition (IC50) at Histamine H1 receptor [1] was determined as 500 nM; in experiment [2] (read-out: IC50), 860 nM; at Histamine H1 receptor [3], 10000 nM.
Take `CN1CCc2c(c3ccccc3n2CCc2ccncc2)C1`: the IC50 on Histamine H1 receptor [1] came to 120 nM; in experiment [2] (read-out: IC50) it was 8910 nM; at Histamine H1 receptor [3], 500 nM.
Turning to `COc1ccc2c(c1)c1c(n2CCc2ccncc2)CCN(C)C1`, the values for the IC50 (at Histamine H1 receptor [1]; in experiment [2] (read-out: IC50)) were 390 nM and 4340 nM, respectively.
For `CN1CCc2c(c3cc(C(F)(F)F)ccc3n2CCc2ccncc2)C1`, in that order: 220 nM and 6400 nM.
As for `CN1CCc2c(c3cc(F)ccc3n2CCc2ccncc2)C1`, the results for the IC50 (on Histamine H1 receptor [1]; in experiment [2] (read-out: IC50); at Histamine H1 receptor [3]) were 120 nM, 3240 nM and 470 nM, respectively.
For `Cc1ccc(CCn2c3c(c4cc(F)ccc42)CN(C)CC3)cn1`, in that order: 110 nM, 10700 nM and 730 nM.
Consider `Cc1ccc2c(c1)c1c(n2CCc2ccncc2)CCN(C)C1`, for which the concentration for half-maximal inhibition (IC50) on Histamine H1 receptor [1] is 160 nM; in experiment [2] (read-out: IC50), 370 nM; at Histamine H1 receptor [3] it was 3980 nM.
Turning to `Cc1ccc2c(c1)c1c(n2CCc2ccncc2)CCN(C2CCN(C)CC2)C1`, the IC50 is 7570 nM on Histamine H1 receptor [1] and “Not Active” in experiment [2] (hek293).
Consider `Cc1ccc2c(c1)c1c(n2CCc2ccc(C)nc2)CCN(C)C1` [LATREPIRDINE], for which the IC50 at Histamine H1 receptor [1] was determined as 160 nM; on Cholinesterase, 7900 nM; in experiment [2] (read-out: IC50) it was 890 nM; in experiment [6], 57000 nM; at Histamine H1 receptor [3], 1580 nM; against Acetylcholinesterase, 45000 nM. For the same compound, the EC50 (as a rule, the midpoint of the concentration-response curve) in experiment [4] was 25000 nM. In addition, the ED50 in experiment [5] worked out at 42000 nM.
Regarding `COc1ccc2c(c1)c1c(n2CCc2ccccn2)CCN(C)C1`, the IC50 turned out to be 4670 nM at Histamine H1 receptor [1] and 8360 nM in experiment [2] (read-out: IC50).
Consider `CN1CCc2c(c3cc(C(F)(F)F)ccc3n2CCc2cccnc2)C1`, for which the figures for the IC50 (on Histamine H1 receptor [1]; in experiment [2] (read-out: IC50)) were > 10000 nM and 5800 nM, respectively.
In the case of `Cc1ccc2c(c1)c1c(n2CCc2cccnc2)CCN(C)C1`, the IC50 at Histamine H1 receptor [1] worked out at 500 nM; in experiment [2] (read-out: IC50), 440 nM; on Histamine H1 receptor [3] it was 3160 nM.
In the same order, the values of `CN1CCc2c(c3cc(F)ccc3n2CCc2cccnc2)C1` are 650 nM, > 10000 nM and 930 nM.
Take `CN1CCc2c(c3cc(Br)ccc3n2CCc2ccccn2)C1`: the figures for the IC50 (at Histamine H1 receptor [1]; in experiment [2] (read-out: IC50)) were 120 nM and 1040 nM, respectively.
Take `Cc1ccc2c(c1)c1c(n2CCc2cccnc2)CCN(C2CCN(C)CC2)C1`: the IC50 on Histamine H1 receptor [1] was 2790 nM; in experiment [2] (hek293), “Not Active”.
In the case of `Cc1ccc2c(c1)c1c(n2CCc2cnccn2)CCN(C)C1`, the IC50 at Histamine H1 receptor [1] came to 320 nM; in experiment [2] (read-out: IC50), 2060 nM; on Histamine H1 receptor [3], 7940 nM.
As for `CN1CCc2c(c3cc(F)ccc3n2CCc2ccccn2)C1`, the concentration for half-maximal inhibition (IC50) is 940 nM on Histamine H1 receptor [1], 2980 nM in experiment [2] (read-out: IC50) and 610 nM on Histamine H1 receptor [3].
